We go through 19 compounds from ChEMBL document CHEMBL1128295 (J Med Chem, 1995).

Assay [1] concerns the target Histamine H1 receptor (Cavia porcellus) (UniProt P31389). Nature of the assay: H1-Histamine receptor agonism on guinea pig ileum as intrinsic activity given as 1.0 with respect to histamine (paired 't'test; p>0.05). It is filed as functional, tissue-based.
The target is the same in assay [2]. Briefly: The H1 receptor-mediated nature of the ileum contractionhas been verified by competition experiments with the H1 receptor antagonist mepyramine. The assay is classed as functional, tissue-based.
Assay [3] has the same target. Briefly: Contractile effect on isolated guinea pig ileal segments is a measure of H1 (histamine) receptor agonistic activity relative to histamine. The assay is classed as functional.
The target is the same in assay [4]. Briefly: Contractile effect on isolated guinea pig ileal segments by H1 (histamine) receptor agonism. It is filed as functional.
Assay [5] shares this target. Briefly: H1-Histamine receptor agonism on Guinea pig aorta was evaluated as Intrinsic activity given as 1.0 with respect to histamine (paired 't'test;p>0.05). The assay is classed as functional, tissue-based. Put shortly: (§1)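 Endothelium-denuded 4–6 mm guinea pig thoracic aortic rings, isometric (preload 10 mN), modified Krebs-Henseleit, 37 °C, 95% O2/5% CO2. […] Cumulative curves with 30 μM corticosterone, 100 μM cimetidine, 0.1 μM (R,S)-propranolol and phentolamine present.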

Assay [6] deals with Histamine H2 receptor (Cavia porcellus) (UniProt P47747). Briefly: Histamine H2 receptor agonism activity was determined on the isolated Guinea pig Atrium was determined as Intrinsic activity with respect to Histamine. The assay is classed as functional. In outline:
(§2)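 Spontaneously beating guinea pig right atrium, isometric, resting force 5 mN, (R,S)-metoprolol 300 nM present throughout.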

The target in assay [7] is Histamine H1 receptor (Cavia porcellus) (UniProt P31389). Briefly: Contractile effect on isolated guinea pig aorta is a measure of H1 (histamine) receptor agonistic activity relative to histamine. It is filed as functional, tissue-based. In outline:
as §1

Assay [8] shares this target. Briefly: Contractile effects on guinea pig aorta as histamine H1 receptor agonism. The assay is classed as functional, tissue-based. In outline:
as §1

Assay [9] deals with Histamine H2 receptor (Cavia porcellus) (UniProt P47747). Nature of the assay: Histamine H2 receptor agonism activity was determined on the isolated Guinea pig Atrium was determined as pD'2. The assay is classed as functional. In outline: as §2
Histamine H2 receptor (Cavia porcellus), sequence (P47747 whole entry): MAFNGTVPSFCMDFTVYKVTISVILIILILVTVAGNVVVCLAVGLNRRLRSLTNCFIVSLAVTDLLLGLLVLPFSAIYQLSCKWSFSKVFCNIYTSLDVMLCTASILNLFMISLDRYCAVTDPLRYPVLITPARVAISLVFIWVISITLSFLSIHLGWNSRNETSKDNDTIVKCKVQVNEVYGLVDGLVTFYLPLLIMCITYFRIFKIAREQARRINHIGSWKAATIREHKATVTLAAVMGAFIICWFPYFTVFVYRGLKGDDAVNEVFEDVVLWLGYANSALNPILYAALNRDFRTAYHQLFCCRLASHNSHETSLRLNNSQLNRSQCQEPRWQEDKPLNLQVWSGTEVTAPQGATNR
Assay [10] deals with Histamine H1 receptor (Cavia porcellus) (UniProt P31389). Briefly: Contractile effects of compound on the guinea pig aorta as a measure of histamine H1 receptor agonism; f - effect could be antagonized with 1 pM mepyramine added to the bath solution when a plateau was reached. The assay is classed as functional, tissue-based. As to conditions: filed as agonist, in the assay text read “1 µM mepyramine” for “1 pM mepyramine”. Put shortly:
as §1

Molecules are shown by their SMILES. Where “and” joins values, the source holds several entries; their conditions need not be identical. Equal entries are not always repeated. Some results are limits rather than exact numbers.

Histamine H1 receptor (Cavia porcellus), sequence (P31389 whole entry): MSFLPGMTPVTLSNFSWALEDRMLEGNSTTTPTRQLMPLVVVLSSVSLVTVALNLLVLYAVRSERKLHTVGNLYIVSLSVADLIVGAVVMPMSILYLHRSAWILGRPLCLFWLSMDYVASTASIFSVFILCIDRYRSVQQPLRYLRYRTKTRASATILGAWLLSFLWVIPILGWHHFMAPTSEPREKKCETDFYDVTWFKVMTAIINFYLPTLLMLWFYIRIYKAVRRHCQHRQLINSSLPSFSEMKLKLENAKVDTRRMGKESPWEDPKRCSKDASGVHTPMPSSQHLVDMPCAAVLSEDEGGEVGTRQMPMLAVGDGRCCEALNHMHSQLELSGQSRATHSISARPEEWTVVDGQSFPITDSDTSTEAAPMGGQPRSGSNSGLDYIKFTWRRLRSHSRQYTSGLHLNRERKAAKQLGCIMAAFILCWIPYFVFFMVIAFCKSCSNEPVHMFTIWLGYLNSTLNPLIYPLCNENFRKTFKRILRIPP

In turn, `NCCc1c[nH]c(-c2cc3ccccc3c3ccccc23)n1` had an Intrinsic activity in assay [1] of 0. This compound also had a pKb in assay [2] of 4.73.
In [1], `NCCc1c[nH]c(-c2cccc(OC(F)(F)F)c2)n1` registered an Intrinsic activity of 1. This compound displayed a Relative activity in assay [3] of 54%. In assay [2], this compound came in with a negative logarithm of the Kb (pKb) of 8.92. Further, the pD2 in assay [4] was 6.43.
On to `NCCc1c[nH]cn1`, for which the results for the Intrinsic activity in assay [5] and in [6] were 1.06 and 1, respectively. The same compound gave a pKb in [2] of 9.09. The pD2 in assay [4] was 6.7.
In the case of `NCCc1c[nH]c(-c2ccccc2)n1`, the Intrinsic activity in assay [1] was found to be 1; in [5], 0.86; in assay [6], 0.2. Also, the Relative activity was 19% in assay [7]; 10% and 31% in [3]. Also, the results for the negative-log Kb (pKb) in [8] and in assay [2] were 9.1 and 8.87, respectively. The compound also registered a pD2 in assay [4] of 6.2. The compound further returned a pD'2 in assay [9] of less than 3.
In assay [3], `COc1cccc(-c2nc(CCN)c[nH]2)c1` gave a Relative activity of 40%.
Take `NCCc1c[nH]c(-c2cccc(Cl)c2)n1`: the Relative activity in assay [3] is 81%.
Take `NCCc1c[nH]c(Cc2ccc(C(F)(F)F)cc2)n1`: in [1], the Intrinsic activity is 0. This compound displayed a PkB in assay [2] of 4.53.
Compound `Cc1cccc(-c2nc(CCN)c[nH]2)c1` came in with an Intrinsic activity in assay [1] of 1. The compound also yielded a Relative activity in assay [3] of 15%. The compound further showed a pKb in [2] of 9.04. In assay [4], this compound showed a pD2 of 5.87.
As for `NCCc1c[nH]c(-c2cccc(I)c2)n1`, the values for the Intrinsic activity in [1], in assay [5] and in assay [6] were 1, 0.49 and 0, respectively. The Relative activity in [7] was found to be 47%; in assay [3], 96%. In addition, the figures for the negative-log Kb (pKb) in assay [8] and in assay [2] were 9.13 and 9.28, respectively. Besides, the pD2 in assay [4] turned out to be 6.68. The same compound returned a pD'2 in assay [9] of 3.76.
In turn, `NCCc1c[nH]c(-c2cncc(Br)c2)n1` showed an Intrinsic activity in [1] of 1. In addition, the Relative activity in [3] is 70%. Also, the pKb in assay [2] turned out to be 9.03. The compound further gave a pD2 in assay [4] of 6.54.
In turn, `CNCCc1ccccn1` gave a Relative activity in [3] of 8%.
As to `NCCc1c[nH]c(Cc2ccccc2C(F)(F)F)n1`, the Intrinsic activity in assay [1] worked out at 0. For the same compound, the negative logarithm of the Kb (pKb) in assay [2] is 3.55.
Turning to `NCCc1c[nH]c(-c2cccc(F)c2)n1`, the Relative activity in assay [3] was 87%.
The compound `Cc1ncc(CCN)[nH]1` returned a Relative activity in assay [3] of 15%.
`NCCc1c[nH]c(-c2cccc(Br)c2)n1`: the figures for the Intrinsic activity in [1], in assay [5] and in assay [6] were 1, 0.64 and 0, respectively.
On to `NCCc1c[nH]c(Cc2ccccc2Cl)n1`, for which the figures for the Intrinsic activity in assay [1] and in [5] were 0.54 and 0.38, respectively. The Relative activity in assay [7] is 0.2%; in [3] it was 3%. Also, the results for the pKb result in assay [10] and in assay [2] were “Agonist” and 8.91, respectively. The compound also registered a pD2 in [4] of 5.11.
For `NCCc1c[nH]c(C(F)(F)F)n1`, the values for the Intrinsic activity in [1] and in [6] were 1 and 0.55, respectively. Besides, the Relative activity in [3] came to 7%. In addition, the negative-log Kb (pKb) in assay [2] is 9.19. Besides, in assay [4], the pD2 was 5.57.
Take `NCCc1c[nH]c(Cc2cccc(Cl)c2)n1`: the Intrinsic activity stood at 0.76 in [1] and 0.51 in assay [5]. Further, the Relative activity worked out at 0.4% in assay [7] and 2% in assay [3]. Besides, the negative-log Kb (pKb) entry in assay [10] was “Agonist”; in assay [2], 8.81. For the same compound, in assay [4], the pD2 was 4.88.
Regarding `NCCc1c[nH]c(Cc2ccsc2)n1`, the Intrinsic activity in assay [1] stood at 1; in assay [5], 0.4. The Relative activity in [7] was 0.9%; in [3] it was 4%. The pKb entry was “Agonist” in [10] and 8.97 in assay [2]. In addition, in [4], the pD2 is 5.26.

As a reminder, the pKb is the Kb on a negative log10 scale, so that one unit is a factor of ten.
